In ChEMBL document CHEMBL1221219, “Selective blockade of 2-arachidonoylglycerol hydrolysis produces cannabinoid behavioral effects” (Nat Chem Biol, 2009):
The source made the active and inactive calls. The rule behind the calls is not given here.

Legend:
[1] = biological target: T1, Fatty-acid amide hydrolase 1 (Mus musculus, UniProt O08914); assay: Inhibition of FAAH in C57B1/6J mouse brain membrane after 20 mins by using oleamide as a substrate by LC-MS method; type: cell membranes
T1 sequence (O08914 whole entry): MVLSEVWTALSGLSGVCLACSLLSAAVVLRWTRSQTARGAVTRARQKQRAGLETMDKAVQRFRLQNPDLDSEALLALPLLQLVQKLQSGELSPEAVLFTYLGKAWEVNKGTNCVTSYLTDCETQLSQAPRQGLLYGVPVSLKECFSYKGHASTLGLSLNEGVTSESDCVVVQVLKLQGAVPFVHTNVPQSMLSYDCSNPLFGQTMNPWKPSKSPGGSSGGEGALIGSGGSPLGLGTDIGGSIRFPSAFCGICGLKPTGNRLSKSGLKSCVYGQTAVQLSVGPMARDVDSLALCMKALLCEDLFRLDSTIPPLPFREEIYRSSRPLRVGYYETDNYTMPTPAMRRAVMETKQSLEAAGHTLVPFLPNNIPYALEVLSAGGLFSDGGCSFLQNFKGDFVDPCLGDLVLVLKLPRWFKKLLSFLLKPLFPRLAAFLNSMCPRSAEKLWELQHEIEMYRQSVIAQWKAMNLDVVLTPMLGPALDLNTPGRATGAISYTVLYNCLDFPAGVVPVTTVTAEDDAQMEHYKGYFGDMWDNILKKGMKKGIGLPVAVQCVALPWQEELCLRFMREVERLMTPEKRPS
Method in brief: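 Mouse brain membrane proteome pre-incubated with inhibitor for 30 min at 37°C, then oleamide (FAAH substrate) added. Hydrolysis quantified by an LC-MS substrate assay.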

[2] = biological target: T2, Diacylglycerol lipase-alpha (Homo sapiens) (UniProt Q9Y4D2); assay: Inhibition of recombinant DAGLalpha expressed in HEK293 cells assessed as hydrolysis of 1-stearoyl-2-arachidonoyl-glycerol to 2-AG at 10 uM after 30 mins by LC-MS method; type: cell-based
T2 sequence (whole entry): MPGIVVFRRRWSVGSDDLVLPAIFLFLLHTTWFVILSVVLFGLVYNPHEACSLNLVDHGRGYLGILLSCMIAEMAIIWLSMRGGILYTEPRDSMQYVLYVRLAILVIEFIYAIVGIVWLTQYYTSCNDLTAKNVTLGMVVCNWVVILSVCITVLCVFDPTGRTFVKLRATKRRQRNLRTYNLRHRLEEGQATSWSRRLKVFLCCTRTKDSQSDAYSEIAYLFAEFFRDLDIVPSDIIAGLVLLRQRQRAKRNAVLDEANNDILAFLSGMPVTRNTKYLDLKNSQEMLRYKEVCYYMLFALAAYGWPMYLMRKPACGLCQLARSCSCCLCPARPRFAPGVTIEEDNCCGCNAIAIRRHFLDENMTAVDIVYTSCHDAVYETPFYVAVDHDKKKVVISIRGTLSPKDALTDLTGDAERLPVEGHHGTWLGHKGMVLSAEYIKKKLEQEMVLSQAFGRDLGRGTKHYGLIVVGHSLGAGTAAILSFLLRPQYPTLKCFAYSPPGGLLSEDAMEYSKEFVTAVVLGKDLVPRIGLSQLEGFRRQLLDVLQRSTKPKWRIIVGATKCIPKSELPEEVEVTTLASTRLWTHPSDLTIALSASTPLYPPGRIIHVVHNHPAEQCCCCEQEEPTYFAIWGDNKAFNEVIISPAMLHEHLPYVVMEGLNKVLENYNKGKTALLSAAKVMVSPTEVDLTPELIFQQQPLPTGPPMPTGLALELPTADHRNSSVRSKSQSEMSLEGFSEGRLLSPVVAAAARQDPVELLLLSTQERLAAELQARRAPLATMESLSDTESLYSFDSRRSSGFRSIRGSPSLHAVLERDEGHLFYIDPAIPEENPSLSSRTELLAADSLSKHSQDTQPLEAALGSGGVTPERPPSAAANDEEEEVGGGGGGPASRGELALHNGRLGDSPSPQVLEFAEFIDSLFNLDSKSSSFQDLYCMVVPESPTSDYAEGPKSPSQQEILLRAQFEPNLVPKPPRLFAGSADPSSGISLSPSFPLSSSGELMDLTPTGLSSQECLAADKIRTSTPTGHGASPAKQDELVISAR

Mus musculus [3] = assay: Inhibition of RBBP9 in C57B1/6J mouse brain membrane at 16 mg/kg, ip after 4 hrs by competitive activity-based protein profiling-MudPIT method; type: functional, organism-based; parameters: dose 16 mg/kg
Method in brief: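 After i.p. dosing in 4:1 PEG300:Tween80, male C57Bl/6J mice were killed at 4 h. Brain membrane proteomes from treated and vehicle mice were labelled with FP-biotin. Labelled proteins were enriched on avidin, digested on-bead with trypsin and analysed by multidimensional LC-MS. Proteins were identified by SEQUEST, and dosed samples were compared with vehicle.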

Mus musculus [4] = assay: Inhibition of ABHD11 in C57B1/6J mouse brain membrane at 16 mg/kg, ip after 4 hrs by competitive activity-based protein profiling-MudPIT method; type: functional, organism-based; parameters: dose 16 mg/kg
Method in brief: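 Mice were dosed 16 mg kg^-1 i.p. or vehicle and killed at 4 h. Brain membrane proteomes were labelled with FP-biotin, avidin-enriched, trypsin-digested on bead, analysed by multidimensional LC-MS and identified by SEQUEST.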

Mus musculus [5] = assay: Inhibition of MAGL in C57B1/6J mouse brain membrane at 16 mg/kg, ip after 0.5 hrs by competitive activity-based protein profiling method; type: functional, organism-based; parameters: dose 16 mg/kg
Method in brief: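 Male C57Bl/6J mice (6-8 weeks, 20-26 g) given inhibitor i.p. in 4:1 v/v PEG300:Tween80 at 4 ul g^-1 (4-40 mg kg^-1); vehicle controls. Brain membrane proteomes (1 mg ml^-1 in PBS) labelled with FP-rhodamine (2 μM) for 30 min at room temperature. Readout by SDS-PAGE and in-gel fluorescence scanning, compared with vehicle.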

Mus musculus [6] = assay: Change in anandamide level in C57B1/6J mouse brain at 16 mg/kg, ip by LC-MS; type: functional, organism-based; parameters: dose 16 mg/kg
Method in brief: (§1)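 Mice received 16 mg kg^-1 i.p. in 4:1 PEG300:Tween80 and were killed at 0.5, 1, 2, 4, 8 and 24 h. Brain lipids, including N-acylethanolamines, MAGs, free fatty acids and arachidonic acid, were measured by LC-MS.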

Mus musculus [7] = assay: Change in free fatty acid level in C57B1/6J mouse brain at 16 mg/kg, ip by LC-MS; type: functional, organism-based; parameters: dose 16 mg/kg; method in brief: as §1

For `O=C(Oc1ccc([N+](=O)[O-])cc1)N1CCC(C(O)(c2ccc3c(c2)OCO3)c2ccc3c(c2)OCO3)CC1`, the IC50 [1] was 4 µM, the inhibition [2] was “inactive” and the inhibition (Mus musculus [3]) was “inactive”. The inhibition (Mus musculus [4]) was “inactive”, the inhibition (Mus musculus [5]) was “Active” and the Activity (Mus musculus [6]) was “inactive”. For the same molecule, the Activity (Mus musculus [7]) was “inactive”.
